Source: ChEMBL document CHEMBL4311940, “Design, Synthesis, and Biological Evaluation of 4-Methyl Quinazoline Derivatives as Anticancer Agents Simultaneously Targeting Phosphoinositide 3-Kinases and Histone Deacetylases” (J Med Chem, 2019)

How the values were obtained:
HCT-116 [1] = experiment: Induction of apoptosis in human HCT116 cells assessed as late apoptotic cells at 20 nM after 48 hrs by Annexin V-FITC/propidium iodide staining-based flow cytometric analysis (reference value: 3.87%); format: functional
HCT-116 [2] = experiment: Induction of apoptosis in human HCT116 cells assessed as necrotic cells at 500 nM after 48 hrs by Annexin V-FITC/propidium iodide staining-based flow cytometric analysis (reference value: 5.23%); format: functional
[3] = target: Phosphatidylinositol 4,5-bisphosphate 3-kinase catalytic subunit gamma isoform (Homo sapiens, UniProt P48736); experiment: Inhibition of recombinant human His-tagged PIK3CG expressed in baculovirus expression system using PIP2 as substrate incubated for 1 hr by ADP-glo assay
How it was run: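 Recombinant PI3Kβ, -γ or -δ, serially diluted compound, PIP2 substrate and ATP combined in kinase buffer. Incubated 1 h at room temperature in the dark, then stopped with ADP-Glo reagent. Luminescence read after kinase detection reagent; IC50 by curve fitting.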

NCI-H1299 = experiment: Antiproliferative activity against human NCI-H1299 cells after 96 hrs by MTT assay; format: functional, cell-based; details: NCI-H1299, 96 h
K562 = experiment: Antiproliferative activity against human K562 cells after 96 hrs by MTT assay; format: functional, cell-based; details: K562, 96 h
[4] = Mutagenicity in Salmonella typhimurium TA97 at 5 to 500 ug/plate in absence of s9 mix by Ames test; format: toxicity; details: salmonella enterica subsp. enterica serovar typhimurium
How it was run: (§1)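 Plate incorporation method at 5, 50 and 500 μg/plate, with and without S9 activation. At least three plates per dose, incubated 72 h at 37 °C, revertants counted. Mean revertants compared with vehicle and positive controls.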

MCF7 = experiment: Antiproliferative activity against human MCF7 cells after 96 hrs by MTT assay; format: functional, cell-based; details: MCF7, 96 h
Bel-7402 = experiment: Antiproliferative activity against human Bel7402 cells after 96 hrs by MTT assay; format: functional, cell-based; details: Bel-7402, 96 h
SW1990 = experiment: Antiproliferative activity against human SW1990 cells after 96 hrs by MTT assay; format: functional, cell-based; details: SW1990, 96 h
Histone deacetylase 2 = Histone deacetylase 2 (Homo sapiens, UniProt Q92769); experiment: Inhibition of recombinant human full length HDAC2 expressed in baculovirus infected Sf9 insect cells using Ac-peptide as substrate preincubated for 15 mins followed by substrate addition and measured after 1 hr
How it was run: (§2)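 Recombinant HDAC isoforms mixed with serially diluted compound in assay buffer for 15 min at room temperature. Ac-peptide substrate then added and incubated 1 h at room temperature. Signal read on a plate reader; IC50 by curve fitting.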

[5] = Mutagenicity in Salmonella typhimurium TA100 at 5 to 500 ug/plate in absence of s9 mix by Ames test; format: toxicity; details: salmonella enterica subsp. enterica serovar typhimurium; how it was run: as §1
Histone deacetylase 11 = Histone deacetylase 11 (Homo sapiens, UniProt Q96DB2); experiment: Inhibition of recombinant human full length HDAC11 expressed in baculovirus infected Sf9 insect cells using Ac-peptide as substrate preincubated for 15 mins followed by substrate addition and measured after 1 hr; how it was run: as §2
[6] = Cmax in ICR mouse at 3 mg/kg, iv measured after 0.033 to 24 hrs by LC/MS/MS analysis; format: ADME, organism-based; parameters: dose 3 mg/kg, route intravenous; details: in vivo
How it was run: (§3)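 ICR mice; iv 3 mg/kg in 10% DMSO/saline (3 mice/group), blood at 0.033, 0.083, 0.25, 0.5, 1, 2, 4, 8, 12, 24 h; po 30 mg/kg as 0.5% cmc/0.3% Tween 80 suspension (5 mice/group), blood at 0.083–24 h. Plasma extracted with acetonitrile, LC/MS/MS; parameters by noncompartmental analysis.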

NCI-H460 = experiment: Antiproliferative activity against human NCI-H460 cells after 96 hrs by MTT assay; format: functional, cell-based; details: NCI-H460, 96 h
[7] = Toxicity in ip dosed ICR mouse assessed as maximum tolerated dose; format: organism-based; details: in vivo
How it was run: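 Male ICR mice, 6−8 weeks old, given one dose; vehicle 0.5% cmc with Tween 80 for oral dosing, saline for intraperitoneal dosing. Clinical signs observed and body weights recorded for 7 consecutive days after dosing to set the maximum tolerated dose.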

DU-145 = experiment: Antiproliferative activity against human DU145 cells after 96 hrs by MTT assay; format: functional, cell-based; details: DU-145, 96 h
[8] = Clearance in ICR mouse at 3 mg/kg, iv measured after 0.033 to 24 hrs by LC/MS/MS analysis; format: ADME, organism-based; details: in vivo; how it was run: as §3
HCT-116 [9] = experiment: Induction of apoptosis in human HCT116 cells assessed as live cells at 20 nM after 48 hrs by Annexin V-FITC/propidium iodide staining-based flow cytometric analysis (reference value: 89.6%); format: functional
Histone deacetylase 8 = Histone deacetylase 8 (Homo sapiens, UniProt Q9BY41); experiment: Inhibition of recombinant human full length C-terminal His-tagged HDAC8 expressed in baculovirus infected Sf9 insect cells using Ac-peptide as substrate preincubated for 15 mins followed by substrate addition and measured after 1 hr; how it was run: as §2
HCT-116 [10] = experiment: Induction of apoptosis in human HCT116 cells assessed as necrotic cells at 20 nM after 48 hrs by Annexin V-FITC/propidium iodide staining-based flow cytometric analysis (reference value: 5.23%); format: functional
[11] = Cmax in ICR mouse at 30 mg/kg, po measured after 0.083 to 24 hrs by LC/MS/MS analysis; format: ADME, organism-based; parameters: dose 30 mg/kg, route oral; details: in vivo; how it was run: as §3
HepG2 = experiment: Antiproliferative activity against human HepG2 cells after 96 hrs by MTT assay; format: functional, cell-based; details: HepG2, 96 h
[12] = Apparent volume of distribution in ICR mouse at 3 mg/kg, iv measured after 0.033 to 24 hrs by LC/MS/MS analysis; format: ADME, organism-based; details: in vivo, read-out: Vz; how it was run: as §3
HCT-116 [13] = experiment: Induction of apoptosis in human HCT116 cells assessed as live cells at 100 nM after 48 hrs by Annexin V-FITC/propidium iodide staining-based flow cytometric analysis (reference value: 89.6%); format: functional
U-87 MG = experiment: Antiproliferative activity against human U87 cells after 96 hrs by MTT assay; format: functional, cell-based, U-87MG ATCC
[14] = target: Voltage-gated inwardly rectifying potassium channel KCNH2 (Homo sapiens, UniProt Q12809); experiment: Inhibition of human ERG stably expressed in CHO cells by whole cell patch clamp method; format: cell-based
How it was run: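 CHO cells stably expressing hERG, grown in F-12 (Ham)/GlutaMAX with 10% FBS, penicillin G, blasticidin S and hygromycin B. Expression induced with 1 μg/mL doxycycline, cells cultured 24 h, then recorded by whole-cell patch clamp.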

Huh-7 = experiment: Antiproliferative activity against human HuH7 cells after 96 hrs by MTT assay; format: functional, cell-based; details: Huh-7, 96 h
HCT-116 [15] = experiment: Induction of apoptosis in human HCT116 cells assessed as late apoptotic cells at 500 nM after 48 hrs by Annexin V-FITC/propidium iodide staining-based flow cytometric analysis (reference value: 3.87%); format: functional
[16] = Oral bioavailability in ICR mouse at 30 mg/kg measured after 0.083 to 24 hrs by LC/MS/MS analysis; format: ADME, organism-based; details: in vivo
How it was run: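 Male-unspecified ICR mice, 3 per group iv (3 mg/kg in 10% DMSO/saline) and 5 per group po (30 mg/kg in 0.5% cmc/0.3% Tween 80). Blood sampled 0.033 (iv) or 0.083 (po) to 24 h. Plasma extracted with acetonitrile, analysed by LC/MS/MS; noncompartmental analysis.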

Sequence of Histone deacetylase 11 (Q96DB2 whole entry): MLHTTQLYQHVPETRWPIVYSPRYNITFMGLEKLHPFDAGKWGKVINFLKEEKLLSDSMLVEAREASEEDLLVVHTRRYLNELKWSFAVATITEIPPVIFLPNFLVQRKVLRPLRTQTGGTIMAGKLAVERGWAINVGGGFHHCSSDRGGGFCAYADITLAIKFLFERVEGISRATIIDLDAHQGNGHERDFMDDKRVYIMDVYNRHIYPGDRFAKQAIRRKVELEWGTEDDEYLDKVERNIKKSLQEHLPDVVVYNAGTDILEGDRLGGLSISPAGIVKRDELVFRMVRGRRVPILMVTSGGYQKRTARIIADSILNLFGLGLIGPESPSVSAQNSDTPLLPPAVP
Sequence of Histone deacetylase 8 (Q9BY41 whole entry): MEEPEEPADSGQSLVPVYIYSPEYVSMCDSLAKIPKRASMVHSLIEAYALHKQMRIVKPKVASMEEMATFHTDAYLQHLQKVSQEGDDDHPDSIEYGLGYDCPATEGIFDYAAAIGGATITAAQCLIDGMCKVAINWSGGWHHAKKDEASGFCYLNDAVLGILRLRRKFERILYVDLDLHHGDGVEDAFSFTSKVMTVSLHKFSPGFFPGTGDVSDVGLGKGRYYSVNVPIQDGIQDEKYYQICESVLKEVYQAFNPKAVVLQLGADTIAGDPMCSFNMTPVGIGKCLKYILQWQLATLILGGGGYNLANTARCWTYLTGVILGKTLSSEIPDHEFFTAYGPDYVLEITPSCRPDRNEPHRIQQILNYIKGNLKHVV
Sequence of Voltage-gated inwardly rectifying potassium channel KCNH2 (Q12809 whole entry): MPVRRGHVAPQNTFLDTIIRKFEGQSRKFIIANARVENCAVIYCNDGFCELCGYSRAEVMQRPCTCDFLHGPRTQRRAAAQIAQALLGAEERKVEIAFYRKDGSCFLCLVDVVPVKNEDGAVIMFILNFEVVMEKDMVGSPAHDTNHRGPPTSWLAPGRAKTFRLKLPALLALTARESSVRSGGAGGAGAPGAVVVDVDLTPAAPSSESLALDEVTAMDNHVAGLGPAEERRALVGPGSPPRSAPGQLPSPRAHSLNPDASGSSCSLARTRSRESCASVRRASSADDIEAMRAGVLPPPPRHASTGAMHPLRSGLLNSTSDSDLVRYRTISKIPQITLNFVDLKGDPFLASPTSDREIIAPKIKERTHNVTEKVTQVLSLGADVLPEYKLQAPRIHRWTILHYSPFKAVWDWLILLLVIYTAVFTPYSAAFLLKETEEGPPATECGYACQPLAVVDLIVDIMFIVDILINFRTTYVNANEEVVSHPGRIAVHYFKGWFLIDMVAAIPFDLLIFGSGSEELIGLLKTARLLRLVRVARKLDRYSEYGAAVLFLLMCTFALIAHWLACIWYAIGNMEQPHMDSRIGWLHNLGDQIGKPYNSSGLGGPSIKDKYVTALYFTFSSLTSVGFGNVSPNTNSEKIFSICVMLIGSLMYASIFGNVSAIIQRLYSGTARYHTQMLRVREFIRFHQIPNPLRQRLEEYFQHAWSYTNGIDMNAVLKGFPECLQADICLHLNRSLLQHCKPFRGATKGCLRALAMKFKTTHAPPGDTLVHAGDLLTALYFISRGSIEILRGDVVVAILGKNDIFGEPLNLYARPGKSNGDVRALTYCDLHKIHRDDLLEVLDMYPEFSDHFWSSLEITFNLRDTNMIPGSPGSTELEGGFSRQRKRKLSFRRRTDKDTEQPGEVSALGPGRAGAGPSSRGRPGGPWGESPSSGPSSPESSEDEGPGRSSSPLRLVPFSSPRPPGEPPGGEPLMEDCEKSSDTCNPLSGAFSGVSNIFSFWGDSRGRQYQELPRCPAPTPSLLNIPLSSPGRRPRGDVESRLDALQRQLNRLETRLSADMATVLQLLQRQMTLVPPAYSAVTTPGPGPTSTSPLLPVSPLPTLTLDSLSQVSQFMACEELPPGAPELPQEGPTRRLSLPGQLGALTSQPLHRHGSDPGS
Sequence of Histone deacetylase 2 (Q92769 whole entry, canonical isoform): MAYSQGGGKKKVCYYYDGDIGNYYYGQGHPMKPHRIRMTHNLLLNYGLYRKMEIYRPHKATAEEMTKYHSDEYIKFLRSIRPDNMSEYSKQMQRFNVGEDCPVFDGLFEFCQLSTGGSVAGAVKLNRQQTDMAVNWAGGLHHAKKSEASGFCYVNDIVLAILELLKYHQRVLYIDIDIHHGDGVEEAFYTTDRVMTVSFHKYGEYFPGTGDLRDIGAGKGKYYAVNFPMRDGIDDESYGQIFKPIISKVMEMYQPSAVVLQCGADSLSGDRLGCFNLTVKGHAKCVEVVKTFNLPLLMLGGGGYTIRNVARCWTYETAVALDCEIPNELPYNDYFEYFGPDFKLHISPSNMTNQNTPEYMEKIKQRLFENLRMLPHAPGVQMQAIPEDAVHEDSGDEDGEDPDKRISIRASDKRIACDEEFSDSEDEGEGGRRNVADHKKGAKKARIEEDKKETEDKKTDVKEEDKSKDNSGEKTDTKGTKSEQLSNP
Sequence of Phosphatidylinositol 4,5-bisphosphate 3-kinase catalytic subunit gamma isoform (P48736 whole entry, canonical isoform): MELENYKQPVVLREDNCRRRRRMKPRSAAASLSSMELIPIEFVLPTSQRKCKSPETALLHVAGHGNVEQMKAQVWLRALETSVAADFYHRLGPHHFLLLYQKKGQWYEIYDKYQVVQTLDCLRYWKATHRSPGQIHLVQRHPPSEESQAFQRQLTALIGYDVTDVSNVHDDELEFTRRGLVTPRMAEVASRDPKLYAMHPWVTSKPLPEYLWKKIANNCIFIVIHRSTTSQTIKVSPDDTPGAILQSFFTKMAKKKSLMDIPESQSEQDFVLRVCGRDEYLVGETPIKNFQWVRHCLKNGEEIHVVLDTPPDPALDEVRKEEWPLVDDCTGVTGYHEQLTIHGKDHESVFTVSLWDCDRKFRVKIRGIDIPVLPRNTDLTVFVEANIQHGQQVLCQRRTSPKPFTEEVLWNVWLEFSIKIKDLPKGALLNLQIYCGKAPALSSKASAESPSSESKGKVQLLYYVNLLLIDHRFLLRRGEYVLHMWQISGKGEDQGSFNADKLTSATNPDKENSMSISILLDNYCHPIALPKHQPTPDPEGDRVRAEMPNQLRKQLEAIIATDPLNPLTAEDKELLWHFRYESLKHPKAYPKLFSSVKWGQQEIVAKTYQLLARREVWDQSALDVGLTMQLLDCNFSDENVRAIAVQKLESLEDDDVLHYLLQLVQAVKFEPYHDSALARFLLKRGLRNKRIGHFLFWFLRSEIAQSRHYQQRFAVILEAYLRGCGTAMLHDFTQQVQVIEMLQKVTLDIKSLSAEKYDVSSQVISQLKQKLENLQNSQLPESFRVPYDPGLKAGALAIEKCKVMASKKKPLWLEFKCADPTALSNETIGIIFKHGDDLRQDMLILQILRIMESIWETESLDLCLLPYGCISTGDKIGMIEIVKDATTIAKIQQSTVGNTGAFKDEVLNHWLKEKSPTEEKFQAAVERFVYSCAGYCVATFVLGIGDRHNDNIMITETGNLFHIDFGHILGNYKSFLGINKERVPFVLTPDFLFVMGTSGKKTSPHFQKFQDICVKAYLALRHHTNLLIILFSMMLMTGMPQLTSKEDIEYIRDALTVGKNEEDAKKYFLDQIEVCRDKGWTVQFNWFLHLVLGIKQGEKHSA

`COc1ncc(-c2cc(OCCCCCCC(=O)NO)c3ncnc(C)c3c2)cc1F` showed an Activity (HCT-116 [1]) of 5.48%, an Activity (HCT-116 [2]) of 3.64% and an IC50 [3] of 67 nM. The IC50 (NCI-H1299) was 1000 nM, the IC50 (K562) was 6800 nM and the Activity [4] was “Non-Toxic”. For the same compound, the IC50 (MCF7) was 2000 nM, the IC50 (Bel-7402) was 5200 nM and the IC50 (SW1990) was 900 nM. The IC50 (Histone deacetylase 2) was 3 nM, the Activity [5] was “Non-Toxic” and the IC50 (Histone deacetylase 11) was greater than 1000 nM. The Cmax [6] was 3050 ng/mL, the IC50 (NCI-H460) was 3000 nM and the MTD [7] was greater than 100 mg/kg. It also gave an IC50 (DU-145) of 540 nM, a clearance [8] of 90 mL/min/kg and an Activity (HCT-116 [9]) of 88.6%. For the same compound, the IC50 (Histone deacetylase 8) was 18 nM, the Activity (HCT-116 [10]) was 4.1% and the Cmax [11] was 143 ng/mL. For the same compound, the IC50 (HepG2) was 1100 nM, the Vd [12] was 2.57 L/kg and the Activity (HCT-116 [13]) was 80.8%. The IC50 (U-87 MG) was 3200 nM, the IC50 [14] was greater than 30000 nM and the IC50 (Huh-7) was 2500 nM. For the same compound, the Activity (HCT-116 [15]) was 10.3% and the bioavailability ([16]; ICR) was 4.2%.

Work on `COc1ccc(-c2cc(OCCN(C)c3ncc(C(=O)NO)cn3)c3ncnc(C)c3c2)cn1` yielded an Activity (HCT-116 [1]) of 5.89%, an Activity (HCT-116 [2]) of 2.82% and an IC50 [3] of 467 nM. The IC50 (NCI-H1299) was 180 nM, the IC50 (K562) was 1200 nM and the Activity [4] was “Non-Toxic”. For the same compound, the IC50 (MCF7) was 1100 nM, the IC50 (Bel-7402) was 1600 nM and the IC50 (SW1990) was 230 nM. The IC50 (Histone deacetylase 2) was 3.4 nM, the Activity [5] was “Non-Toxic” and the IC50 (Histone deacetylase 11) was greater than 1000 nM. For the same compound, the Cmax [6] was 417 ng/mL, the IC50 (NCI-H460) was 2700 nM and the MTD [7] was greater than 100 mg/kg. The IC50 (DU-145) was 66 nM, the clearance [8] was 352 mL/min/kg and the Activity (HCT-116 [9]) was 83.6%. For the same compound, the IC50 (Histone deacetylase 8) was 12 nM, the Activity (HCT-116 [10]) was 5.97% and the Cmax [11] was 9.39 ng/mL. It also gave an IC50 (HepG2) of 76 nM, a Vd [12] of 50 L/kg and an Activity (HCT-116 [13]) of 70.2%. For the same compound, the IC50 (U-87 MG) was 340 nM, the IC50 [14] was greater than 30000 nM and the IC50 (Huh-7) was 240 nM. The Activity (HCT-116 [15]) was 24.4% and the F [16] was 1.7%.
